Measured values taken from paper PMC2646257 (Journal of medicinal chemistry, 2009).
Values joined by “and” are separate entries in the source; they are usually repeats but may differ in a detail not shown here. Equal values may be shown once. Read-outs that look alike come from different tables or passages of the source.

Key:
[1] = type: in vitro ADME, rat; conditions: 30 min
PBR [2] = conditions: cited from earlier work
[3] = LC-MS-MS search for metabolites in rat brain, urine and plasma in vivo
Method in brief: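 Three rats under 1.5% isoflurane received non-radioactive test compound (2.26 ± 0.76 mg) via the penile vein over 9 min, in 0.9 mL saline with 10% ethanol and Cremophor EL or Tween 80. Urethras were clamped; saline 0.1 mL was given i.v. every 30 min. Blood and urine were taken at 60 or 115 min. Brain was homogenized twice in acetonitrile/water and spun at 10,000g for 10 min. Plasma was deproteinized with acetonitrile. Samples were stored at −70 °C and analysed by LC-MS-MS.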

[4] = mouse; cited from earlier work
[5] = Radiochemical stability of formulated radioligand; type: physicochemical; conditions: formulated [^18F]9
[6] = Stability in sodium phosphate buffer; type: physicochemical; conditions: sodium phosphate buffer (0.15 M, pH 7.4), room temperature
Method in brief: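 Radioligand was incubated in 0.15 M sodium phosphate buffer, pH 7.4, at room temperature for 2 h and analysed by HPLC.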

[7] = Stability to rat brain homogenate in vitro; type: in vitro ADME; conditions: 37 °C, up to 60 min
Method in brief: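 Excised rat brain (1.70 g) was homogenized in 3 mL saline, spiked with 5 μCi radioligand and incubated at 37 °C. Aliquots (n = 6) were taken periodically up to 60 min into acetonitrile, centrifuged and analysed by radio-HPLC for % parent and radiometabolites. A second brain, homogenized in saline/acetonitrile before spiking, served as reference.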

[8] = Emergence of radiometabolites in rat plasma, brain and urine in vivo
Method in brief: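 Four rats (277–623 g) were kept under 1.5% isoflurane in oxygen at 37 °C. Two received NCA radioligand i.v. (0.812 or 1.32 mCi; >1.39 Ci/μmol) and were killed at 30 or 95 min. Two received carrier-added radioligand (0.86 or 0.89 mCi; ~0.13 Ci/μmol; saline with 10% ethanol, 5% Tween 80), had 5 mL saline i.p. 30 min before, and were killed at 60 min with urine collected. Plasma was deproteinized. Brain was homogenized on ice in saline/acetonitrile plus water and centrifuged. Analysis was by radio-HPLC.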

[9] = Emergence of radiometabolites in monkey plasma in vivo; set-up: species or system rhesus monkey
Method in brief: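 Three male rhesus monkeys (11–15 kg) received i.v. bolus radioligand during four PET scans: three baseline and one pre-block (PBR ligand 3 mg/kg i.v., 24 min before). Arterial blood was drawn periodically from the femoral artery into heparin tubes and centrifuged. Plasma (1 mL) was mixed with acetonitrile (1.5 mL) and centrifuged. Supernatant was analysed by radio-HPLC for % parent and radiometabolites. Plasma concentration was expressed as %SUV.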

[10] = Plasma free fraction, monkey; type: in vitro ADME; conditions: two monkeys, one value each (n = 9 and n = 3)
Method in brief: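 Radioligand was added to plasma and placed on a centrifugal ultrafiltration unit. The unit was spun at 5000g, and all filter-unit components were counted for radioactivity to derive free fraction.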

PBR [11] = test: PET imaging in monkeys; type: in vivo, rhesus monkey; conditions: monkey
Method in brief: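 Male rhesus monkeys (11–15 kg) received an i.v. bolus of radioligand (2.76–5.80 mCi; 0.068–0.276 μg/kg) and were scanned up to 300 min. In pre-block, PBR ligand (3 mg/kg i.v.) was given 24 min before radioligand and imaging ran 120 min. In displacement, one monkey received 1.28 mCi, then 3 mg/kg i.v. at 60 min, with 240 min scanning. Uptake was given as %SUV. Images were co-registered with T1 1.5-T MRI.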

[12] = two rats, carrier-added, 60 min

O=C(C[18F])Nc1ccccc1Oc1ccccc1 [[^18F]11, [^18F]2-fluoro-N-(2-phenoxyphenyl)acetamide]
conversion into polar radiometabolite(s) ([1]; rat brain homogenate): > 99.9%
conversion into polar radiometabolite(s) ([1]; rat whole blood): > 99.9%

COc1ccc(OC)c(CN(C(=O)CF)c2ccccc2Oc2ccccc2)c1 [compound 9, N-Fluoroacetyl-N-(2,5-dimethoxybenzyl)-2-phenoxyaniline]
selectivity for PBR (PBR [2]): selective for PBR
unchanged 9 in urine by LC-MS-MS [3]: not detected
unchanged 9 in brain and plasma by LC-MS-MS ([3]; sampled at 115 min after administration): detected

COc1ccc(OC[18F])c(CN(C(C)=O)c2cc(F)ccc2Oc2ccccc2)c1 [[^18F]4]
defluorination [4]: rapidly defluorinated

COc1ccc(OC)c(CN(C(=O)C[18F])c2ccccc2Oc2ccccc2)c1 [[^18F]9, [^18F]N-fluoroacetyl-N-(2,5-dimethoxybenzyl)-2-phenoxyaniline]
time radiochemically stable [5]: at least 4 h
time stable in buffer [6]: > 2 h
unchanged radioligand after incubation [7]: > 99.2%
[^18F]9 as share of plasma radioactivity ([8]; rat, NCA, mass dose 0.85 μg/kg, 30 min, n = 2): 12.5%
minor radiometabolite, share of total radioactivity ([8]; second rat, NCA, mass dose 3.78 μg/kg): < 5%
minor radiometabolite, share of brain radioactivity [8, 12]: < 5%
minor radiometabolite, share of plasma radioactivity [8, 12]: < 3%
minor radiometabolite, share of urine radioactivity [8, 12]: 9.9 ± 2.2%
time for radiometabolite to reach half of plasma radioactivity ([9]; baseline, the one monkey also studied with pre-block): 24 min
minor radiometabolite, share of total plasma radioactivity ([9]; monkey plasma, all samples except one): ≤ 4%
peak plasma concentration of unchanged [^18F]9, pre-block versus baseline ([9]; monkey, %SUV, same monkey): ~18 fold
time at which plasma is composed equally of radiometabolite and [^18F]9 ([9]; monkey, baseline experiments, n = 3): 31.1 ± 14.7 min
time at which plasma is composed equally of radiometabolite and [^18F]9 ([9]; monkey, pre-block with 1 (3 mg/kg i.v.), 3 mg/kg): 4.0 min and 4 min
minor radiometabolite, share of total plasma radioactivity ([9]; one monkey, one plasma sample at 60 min after injection): 8%
plasma free fraction (fP) [10]: 3.5 ± 0.2% and 1.34 ± 0.1%
defluorination (uptake of radioactivity into skull) (PBR [11]; PET images 60-120 min): does not defluorinate significantly
maximal brain uptake (PBR [11]; choroid plexus of fourth ventricle, baseline, n = 4): 371 ± 89 % SUV
proportion of brain radioactivity displaced (PBR [11]; choroid plexus, 1 (3 mg/kg i.v.) given 60 min after [^18F]9): up to 90%
